Reference: ChEMBL document CHEMBL4261529, “Rational design and optimization of selenophenes with basic side chains as novel potent selective estrogen receptor modulators (SERMs) for breast cancer therapy” (Medchemcomm, 2017)
The source made the active and inactive calls. No cut-off for these calls is given here.

Legend:
[1] = target: T1, Estrogen receptor (Homo sapiens, UniProt P03372); assay: Agonist activity at ERalpha (unknown origin) expressed in HEK293T cells assessed as transcriptional activity after 24 hrs by dual luciferase reporter gene assay; type: cell-based
T1 sequence (P03372 whole entry): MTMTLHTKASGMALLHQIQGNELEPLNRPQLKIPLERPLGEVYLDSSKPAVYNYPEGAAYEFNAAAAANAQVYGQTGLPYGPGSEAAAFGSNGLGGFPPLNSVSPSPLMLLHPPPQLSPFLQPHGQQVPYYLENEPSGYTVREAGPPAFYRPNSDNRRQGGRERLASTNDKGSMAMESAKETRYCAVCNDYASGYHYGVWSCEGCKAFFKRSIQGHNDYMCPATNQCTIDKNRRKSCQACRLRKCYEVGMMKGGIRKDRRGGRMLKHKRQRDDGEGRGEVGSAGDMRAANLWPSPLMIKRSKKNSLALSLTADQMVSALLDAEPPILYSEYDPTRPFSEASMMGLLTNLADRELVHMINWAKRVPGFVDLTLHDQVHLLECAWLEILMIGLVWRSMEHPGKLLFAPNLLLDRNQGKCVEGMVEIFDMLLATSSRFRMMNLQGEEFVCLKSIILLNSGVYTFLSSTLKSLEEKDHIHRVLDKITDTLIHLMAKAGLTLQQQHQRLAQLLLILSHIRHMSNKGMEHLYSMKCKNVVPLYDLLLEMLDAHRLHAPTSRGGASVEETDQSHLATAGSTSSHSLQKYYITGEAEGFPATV

[2] = target: T2, Estrogen receptor (Homo sapiens) (UniProt P03372); assay: Binding affinity to human ERalpha LBD expressed in Escherichia coli BL21(DE3) after 2 hrs by fluorescence tracer coumestrol based competitive fluorometric binding assay relative to 17beta-estradiol
T2 sequence (whole entry): T1 sequence (P03372 whole entry)

[3] = target: T3, Estrogen receptor beta (Homo sapiens, UniProt Q92731); assay: Antagonist activity at ERbeta (unknown origin) expressed in HEK293T cells assessed as inhibition of 17beta-estradiol stimulated transcriptional activity after 24 hrs by dual luciferase reporter gene assay relative to 17beta-estradiol; type: cell-based
T3 sequence (Q92731 whole entry): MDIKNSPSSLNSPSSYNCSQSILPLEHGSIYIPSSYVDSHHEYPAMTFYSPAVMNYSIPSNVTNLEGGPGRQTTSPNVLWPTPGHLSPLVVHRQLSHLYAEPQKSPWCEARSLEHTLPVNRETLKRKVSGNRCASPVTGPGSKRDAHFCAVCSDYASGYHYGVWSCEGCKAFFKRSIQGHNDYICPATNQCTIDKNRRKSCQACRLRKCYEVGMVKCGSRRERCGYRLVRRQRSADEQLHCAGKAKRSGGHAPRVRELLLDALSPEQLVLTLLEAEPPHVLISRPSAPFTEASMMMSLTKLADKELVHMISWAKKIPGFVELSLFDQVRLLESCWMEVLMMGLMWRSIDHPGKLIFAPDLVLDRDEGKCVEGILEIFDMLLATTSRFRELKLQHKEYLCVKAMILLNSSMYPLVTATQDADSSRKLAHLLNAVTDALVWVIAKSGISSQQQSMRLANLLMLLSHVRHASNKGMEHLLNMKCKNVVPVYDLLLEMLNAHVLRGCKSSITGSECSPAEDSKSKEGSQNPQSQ
Summary of the method: (§1)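 ERβ expression vector (100 ng) plus 300 ng 3×ERE-luciferase reporter, calcium phosphate transfection into HEK293T cells plated in phenol red-free DMEM with 10% FBS. Next day, treated in triplicate with increasing doses (up to 10–5 M). For antagonist mode, 10 nM estradiol was co-added. Luciferase read 24 h later.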

[4] = tested on: MCF7; assay: Antiproliferative activity against human MCF7 cells after 72 hrs by MTT assay; type: functional, cell-based; conditions: MCF7, 72 h
Summary of the method: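 MCF-7 (ATCC), kept in DMEM with 10% FBS, were treated in triplicate for 72 h. IC50 is the average of at least three independent experiments ± SD.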

[5] = species: Homo sapiens; assay: Ratio of relative binding affinity for human ERalpha LBD to relative binding affinity to human ERbeta LBD
[6] = target: T3, Estrogen receptor beta; assay: Antagonist activity at ERbeta (unknown origin) expressed in HEK293T cells assessed as inhibition of 17beta-estradiol stimulated transcriptional activity after 24 hrs by dual luciferase reporter gene assay; type: cell-based
Summary of the method: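 HEK293T cells kept in DMEM with 10% FBS, plated in phenol red-free DMEM/10% FBS. Calcium phosphate co-transfection with 300 ng 3×ERE-luciferase reporter and 100 ng ERβ expression vector. Next day, cells stimulated with 10 nM estradiol plus increasing compound doses (up to 10–5 M), in triplicate. Luciferase read after 24 h.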

[7] = target: T1, Estrogen receptor; assay: Antagonist activity at ERalpha (unknown origin) expressed in HEK293T cells assessed as inhibition of 17beta-estradiol stimulated transcriptional activity after 24 hrs by dual luciferase reporter gene assay; type: cell-based
[8] = target: T3, Estrogen receptor beta; assay: Binding affinity to human ERbeta LBD expressed in Escherichia coli BL21(DE3) after 2 hrs by fluorescence tracer coumestrol based competitive fluorometric binding assay relative to 17beta-estradiol
[9] = tested on: MCF7; assay: Antiproliferative activity against human MCF7 cells at 50 uM after 5 days in presence of 10 nM 17beta-estradiol by MTT assay; type: functional, cell-based
Summary of the method: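 MCF-7 cells were given 50 μM compound with or without 10 nM E2 and cultured 5 days. Viability was expressed relative to untreated cells set at 100%. Mean of three separate experiments ± range.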

[10] = target: T3, Estrogen receptor beta; assay: Agonist activity at ERbeta (unknown origin) expressed in HEK293T cells assessed as transcriptional activity after 24 hrs by dual luciferase reporter gene assay relative to 17beta-estradiol; type: cell-based; summary of the method: as §1
[11] = target: T3, Estrogen receptor beta; assay: Agonist activity at ERbeta (unknown origin) expressed in HEK293T cells assessed as transcriptional activity after 24 hrs by dual luciferase reporter gene assay; type: cell-based; summary of the method: as §1

Row | SMILES | EC50 [1] [nM] | RBA [2] [%] | Efficacy [3] [%] | IC50 [4] [nM] | Ratio [5] | IC50 [6] [nM] | IC50 [7] [nM] | RBA [8] [%] | Activity [9] | Efficacy [10] [%] | EC50 [11] [nM]
1 | Cc1cc(O)ccc1-c1ccc(-c2ccc(OCCN3CCCCC3)cc2C)[se]1 | 2370 | < 0.1 | 78.3 | 25300 | < 0.1 | 1240 | 41 | 0.62 |  |  | 
2 | Cc1cc(O)ccc1-c1c[se]cc1-c1ccc(O)cc1C |  | 0.27 |  |  |  |  |  | 6.7 |  |  | 
3 | Oc1ccc(-c2c[se]cc2-c2ccc(OCCN3CCCCC3)cc2)cc1 |  | 7.58 | 22.8 | 8130 | 3.3 | 451 | 1590 | 2.35 | inactive | 53.5 | 1150
4 | Oc1ccc(-c2ccc(-c3ccc(OCCN4CCCC4)cc3F)[se]2)c(F)c1 | 136 | 0.76 | 92.1 | > 100000 | > 10 | 1120 |  | < 0.1 |  |  | 
5 | Oc1ccc(-c2ccc(-c3ccc(O)cc3)[se]2)cc1 |  | 0.61 |  |  |  |  |  | 2.87 |  |  | 
6 | Oc1ccc(-c2c[se]cc2-c2ccc(OCCN3CCCC3)cc2)cc1 | 1000 | 2.06 | 46.7 | > 100000 | 0.35 | 102 |  | 5.92 |  |  | 
7 | Cc1cc(O)ccc1-c1c[se]cc1-c1ccc(OCCN2CCCC2)cc1C |  | 1.65 | 66.7 | 16600 | 3.6 | 43 | 179 | 0.46 |  |  | 
8 | Oc1ccc(-c2c[se]cc2-c2ccc(O)cc2)cc1 |  | 0.32 |  |  |  |  |  | 2.01 |  |  | 
9 | Oc1ccc(-c2cc(-c3ccc(OCCN4CCCCC4)cc3)c(-c3ccc(O)cc3)[se]2)cc1 | 1830 | 4.59 | 33.8 | 7040 | > 10 | 5390 | 779 | < 0.1 |  |  | 
10 | Cc1cc(O)ccc1-c1cc(-c2ccc(OCCN3CCCC3)cc2)c(-c2ccc(O)cc2C)[se]1 |  | 13.8 | 170 | 7050 | 4.06 | 16 | 13 | 3.4 |  |  | 
11 | Oc1ccc(-c2ccc(-c3ccc(OCCN4CCCCC4)cc3F)[se]2)c(F)c1 | 204 | 6.89 | 75.4 | > 100000 | 10.9 | 1940 |  | 0.63 |  |  | 
12 | Oc1ccc(-c2c[se]cc2-c2ccc(OCCN3CCCCC3)c(F)c2)cc1F |  | 4.82 | 45 | 15600 | 0.32 | 540 | 69 | 15.3 |  |  | 
13 | Cc1cc(O)ccc1-c1ccc(-c2ccc(O)cc2C)[se]1 |  | 5.6 |  |  |  |  |  | 11.1 |  |  | 
14 | Oc1ccc(-c2cc(-c3ccc(OCCN4CCCC4)cc3)c(-c3ccc(O)cc3)[se]2)cc1 |  | 3.14 | 49.2 | 4950 | 0.18 | 475 | 974 | 16.7 | inactive |  | 
15 | Cc1cc(O)ccc1-c1ccc(-c2ccc(OCCN3CCCC3)cc2C)[se]1 |  | 1.96 | 4.6 | 53800 | 3.37 | 146 | 874 | 0.58 |  | 72.3 | 240
16 | Cc1cc(O)ccc1-c1c[se]cc1-c1ccc(OCCN2CCCCC2)cc1C | 158 | 0.56 | 43.4 | 15800 | 0.05 | 1340 | 237 | 10.2 |  |  | 
17 | Oc1ccc(-c2c[se]cc2-c2ccc(O)c(F)c2)cc1F |  | 0.58 |  |  |  |  |  | 1.56 |  |  | 
18 | Oc1ccc(-c2ccc(-c3ccc(OCCN4CCCC4)cc3Cl)[se]2)c(Cl)c1 |  | 4.59 | 49.4 | 7810 | 0.19 | 299 | 415 | 23.6 |  |  | 
19 | Oc1ccc(-c2c[se]cc2-c2ccc(OCCN3CCCCC3)cc2Cl)c(Cl)c1 |  | 5.38 | 37.7 | 14100 | 0.29 | 331 | 413 | 18.4 |  |  | 
20 | Oc1ccc(-c2ccc(-c3ccc(OCCN4CCCC4)cc3)[se]2)cc1 | 219 | 12.4 | 83.9 | 5770 | 12.2 | 1270 | 1210 | 1.02 | inactive |  | 
21 | Cc1cc(-c2c[se]cc2-c2ccc(O)c(C)c2)ccc1O |  | 0.71 |  |  |  |  |  | 0.62 |  |  | 
22 | Oc1ccc(-c2ccc(-c3ccc(O)cc3F)[se]2)c(F)c1 |  | 5.9 |  |  |  |  |  | 24.3 |  |  | 
23 | Cc1cc(-c2c[se]cc2-c2ccc(OCCN3CCCC3)c(C)c2)ccc1O | 116 | 2.03 | 34.1 | 12800 | 0.34 | 5 | 836 | 5.92 |  | 20.8 | 
24 | Oc1ccc(-c2ccc(-c3ccc(O)cc3Cl)[se]2)c(Cl)c1 |  | 6.11 |  |  | 0.48 |  |  | 12.7 |  |  | 
25 | Cc1cc(-c2c[se]cc2-c2ccc(OCCN3CCCCC3)c(C)c2)ccc1O | 721 | < 0.1 | 30.3 | > 100000 |  | 415 |  | < 0.1 |  |  | 
26 | Oc1ccc(-c2c[se]cc2-c2ccc(OCCN3CCCC3)cc2Cl)c(Cl)c1 |  | < 0.1 | 68.1 | 10900 | < 0.1 | 1160 | 769 | 23.3 |  |  | 
27 | Oc1ccc(-c2ccc(-c3ccc(OCCN4CCCCC4)cc3Cl)[se]2)c(Cl)c1 | 911 | < 0.1 | 24.9 | > 100000 |  | 2960 |  | < 0.1 |  |  | 
